≈ marks a conversion by molar mass, not a printed value. Where “and” joins values, the source holds several entries; their conditions need not be identical. Equal entries are not always repeated.
Legend:
Rattus norvegicus = assay: Volume at steady state distribution by administering the compound intravenously at a dose of 1 mg/kg in male wistar rat was determined; format: ADME, organism-based; design: dose 1 mg/kg, route intravenous; conditions: in vivo, iv
[1] = Clearance was determined by administering the compound intravenously at a dose of 1 mg/kg in male wistar rat; format: ADME, organism-based; design: dose 1 mg/kg, route intravenous; conditions: in vivo, iv
[2] = Half life was determined by administering the compound intravenously at a dose of 1 mg/kg in male wistar rat; format: ADME, organism-based; design: dose 1 mg/kg, route intravenous; conditions: in vivo, iv
[3] = Area under the curve was determined by administering the compound at a dose of 1 mg/kg intravenously in male wistar rat; format: ADME, organism-based; design: dose 1 mg/kg, route intravenous; conditions: in vivo, iv
[4] = target: T1, Poly [ADP-ribose] polymerase 1 (Homo sapiens, UniProt P09874); assay: Inhibitory activity against human recombinant PARP-1
T1 sequence (P09874 whole entry): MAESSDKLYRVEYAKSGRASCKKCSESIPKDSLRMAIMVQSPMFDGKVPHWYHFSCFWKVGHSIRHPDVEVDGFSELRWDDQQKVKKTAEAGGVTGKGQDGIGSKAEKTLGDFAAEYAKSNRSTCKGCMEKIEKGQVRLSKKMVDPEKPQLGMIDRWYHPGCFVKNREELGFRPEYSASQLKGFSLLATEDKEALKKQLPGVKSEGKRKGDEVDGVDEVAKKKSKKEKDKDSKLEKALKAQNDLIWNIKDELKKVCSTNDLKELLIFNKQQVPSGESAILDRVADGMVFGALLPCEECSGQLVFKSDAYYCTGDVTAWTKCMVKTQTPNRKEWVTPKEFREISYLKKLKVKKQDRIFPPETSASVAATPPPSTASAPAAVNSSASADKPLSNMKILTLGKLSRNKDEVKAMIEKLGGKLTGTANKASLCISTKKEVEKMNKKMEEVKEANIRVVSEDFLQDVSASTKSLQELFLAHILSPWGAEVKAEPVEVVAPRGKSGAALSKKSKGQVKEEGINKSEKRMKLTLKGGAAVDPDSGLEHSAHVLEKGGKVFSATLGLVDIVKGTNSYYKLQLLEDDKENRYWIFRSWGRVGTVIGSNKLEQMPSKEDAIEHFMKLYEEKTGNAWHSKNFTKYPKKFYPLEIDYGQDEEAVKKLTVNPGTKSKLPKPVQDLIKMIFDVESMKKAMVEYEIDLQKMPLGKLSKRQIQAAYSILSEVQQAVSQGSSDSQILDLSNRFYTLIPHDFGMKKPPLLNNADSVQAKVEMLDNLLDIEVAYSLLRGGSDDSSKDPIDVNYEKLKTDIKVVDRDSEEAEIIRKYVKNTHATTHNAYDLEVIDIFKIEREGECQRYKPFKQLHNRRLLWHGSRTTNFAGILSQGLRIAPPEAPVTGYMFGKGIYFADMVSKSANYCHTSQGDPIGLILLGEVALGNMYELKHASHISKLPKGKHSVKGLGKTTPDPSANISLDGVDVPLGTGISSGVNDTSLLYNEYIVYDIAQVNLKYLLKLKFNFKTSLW

[5] = Solubility in phosphate buffered saline (1% DMSO) at pH 6.5 (24 hr equilibration); format: physicochemical; conditions: buffer
[6] = target: T1, Poly [ADP-ribose] polymerase 1; assay: Concentration required to inhibit human recombinant Poly (ADP-ribose) polymerase 1 was determined using dose-response inhibition
Outline: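 Purified recombinant human PARP-1 from a baculovirus (Bac-To-Bac) expression system. It ran 10 min at rt and was stopped with ice-cold 10% TCA. Precipitate was filtered, washed with ethanol and dried, then counted by scintillation. Read-out: IC50.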

Row | SMILES | IC50 [4] | other results
1 | COc1ccc(N2CCN(C(=O)CNC(=O)CCn3c4c(c(=O)[nH]c3=O)CSCC4)CC2)cc1 | 20 nM and 25 nM | Vss (Rattus norvegicus): 1.01 L/kg; clearance [1]: > 75 mL/min/kg; half-life [2]: 12 min; AUC [3]: 160 ng·h/mL
2 | O=C(CCn1c2c(c(=O)[nH]c1=O)CSCC2)NCC(=O)c1ccc(OC(F)F)cc1 | 30 nM | 
3 | COc1ccc(C(=O)CNC(=O)CCn2c3c(c(=O)[nH]c2=O)CSCC3)cc1 | 25 nM | 
4 | O=C(CCn1c2c(c(=O)[nH]c1=O)COCC2)NCC(=O)N1CCN(c2ncccn2)CC1 | 800 nM | 
5 | Nc1cccnc1N1CCN(C(=O)CNC(=O)CCn2c3c(c(=O)[nH]c2=O)CSCC3)CC1 | 70 nM | 
6 | O=C(CCn1c2c(c(=O)[nH]c1=O)CSCC2)NCC(=O)N1CCN(c2ncccc2C(F)(F)F)CC1 | 40 nM | clearance [1]: 71.7 mL/min/kg; AUC [3]: 230 ng·h/mL
7 | O=C(CCn1c2c(c(=O)[nH]c1=O)CSCC2)NCC(=O)c1ccc(Cl)cc1 | 60 nM | 
8 | O=C(CCn1c2c(c(=O)[nH]c1=O)CSCC2)NCC(=O)c1cccc(-c2ccccc2)c1 | 70 nM | 
9 | O=C(CCn1c2c(c(=O)[nH]c1=O)CC=CCC2)NCC(=O)N1CCN(c2ncccn2)CC1 | 900 nM | 
10 | O=C(CCn1c2c(c(=O)[nH]c1=O)CSCC2)NCC(=O)c1ccc(-c2cccnn2)cc1 | 25 nM | Vss (Rattus norvegicus): 0.27 L/kg; clearance [1]: 27.3 mL/min/kg; half-life [2]: 18 min; AUC [3]: 610 ng·h/mL
11 | O=C(CCn1c2c(c(=O)[nH]c1=O)CCCCC2)NCC(=O)N1CCN(c2ncccn2)CC1 | 900 nM | 
12 | O=C(CCn1c2c(c(=O)[nH]c1=O)CSCC2)NCC(=O)N1CCN(c2cc(C(F)(F)F)ccn2)CC1 | 20 nM | Vss (Rattus norvegicus): 0.42 L/kg; clearance [1]: 36.8 mL/min/kg; half-life [2]: 18 min; AUC [3]: 450 ng·h/mL
13 | O=C(CCn1c2c(c(=O)[nH]c1=O)CSCC2)NCC(=O)c1ccc(-c2ccncc2)cc1 | 15 nM | 
14 | O=C(CCn1c2c(c(=O)[nH]c1=O)CSCC2)NCC(=O)N1CCN(c2ccccn2)CC1 | 35 nM | Vss (Rattus norvegicus): 1.19 L/kg; clearance [1]: 51.8 mL/min/kg; half-life [2]: 72 min; AUC [3]: 320 ng·h/mL
15 | O=C(CCn1c2c(c(=O)[nH]c1=O)CSCC2)NCC(=O)N1CCN(c2cccnn2)CC1 | 20 nM | 
16 | O=C(CCn1c2c(c(=O)[nH]c1=O)CSCC2)NCC(=O)N1CCN(c2ncncn2)CC1 | 50 nM | 
17 | O=C(CCn1c2c(c(=O)[nH]c1=O)CCCC2)NCC(=O)N1CCN(c2ncccn2)CC1 | 90 nM | 
18 | CN(CC(=O)c1ccc2ccccc2c1)C(=O)CCn1c2c(c(=O)[nH]c1=O)CCCC2 | 400 nM | 
19 | O=C(CCn1c2c(c(=O)[nH]c1=O)CSCC2)NCC(=O)c1ccc(-c2ccccc2)cc1 | 20 nM | 
20 | O=C(CCn1c2c(c(=O)[nH]c1=O)CSCC2)NCC(=O)c1ccc(OC(=O)c2ccccc2)cc1 | 30 nM | 
21 | O=C(CCn1c2c(c(=O)[nH]c1=O)CSCC2)NCC(=O)N1CCN(c2ccncc2)CC1 | 40 nM | 

Row | SMILES | IC50 [4] | other results
22 | O=C(CCCCCn1c2c(c(=O)[nH]c1=O)CSCC2)NCC(=O)N1CCN(c2ncccn2)CC1 | 250 nM | 
23 | O=C(CCn1c2c(c(=O)[nH]c1=O)CCCC2)NCC(=O)c1ccc(Br)cc1 | 80 nM | 
24 | O=C(Cn1c2c(c(=O)[nH]c1=O)CSCC2)NCC(=O)N1CCN(c2ncccn2)CC1 | 150 nM | 
25 | Nc1cccc(-c2ccc(C(=O)CNC(=O)CCn3c4c(c(=O)[nH]c3=O)CSCC4)cc2)c1 | 20 nM | 
26 | O=C(CCn1c2c(c(=O)[nH]c1=O)CSCC2)NCC(=O)c1ccc(-c2cccnc2)cc1 | 12 nM | 
27 | C=CCCc1c(CC=C)c(=O)[nH]c(=O)n1CCC(=O)NCC(=O)N1CCN(c2ncccn2)CC1 | > 5000 nM | 
28 | O=C(CCn1c2c(c(=O)[nH]c1=O)CCCC2)NCC(=O)N1CCN(c2ccccc2)CC1 | 200 nM | 
29 | CC(CC(=O)NCC(=O)c1ccc2ccccc2c1)n1c2c(c(=O)[nH]c1=O)CCCC2 (stereo not given) | > 5000 nM | 
30 | O=C(CCn1c2c(c(=O)[nH]c1=O)CCCC2)NCC(=O)c1ccccc1 | 450 nM | 
31 | O=C(Cn1c2c(c(=O)[nH]c1=O)CSCC2)NCCC(=O)N1CCN(c2ncccn2)CC1 | 60 nM | 
32 | O=C(CCn1c2c(c(=O)[nH]c1=O)CSCC2)NCC(=O)c1ccc(Oc2ccccc2)cc1 | 30 nM | 
33 | O=C(CCn1c2c(c(=O)[nH]c1=O)CCCC2)NCC(=O)c1ccc2ccccc2c1 |  | Vss (Rattus norvegicus): 0.5 L/kg; clearance [1]: 28.3 mL/min/kg; half-life [2]: 42 min; AUC [3]: 600 ng·h/mL
34 | O=C(CCn1c2c(c(=O)[nH]c1=O)CSCC2)NCC(=O)N1CCN(c2ncccn2)CC1 |  | Vss (Rattus norvegicus): 0.31 L/kg; clearance [1]: 33.5 mL/min/kg; half-life [2]: 12 min; AUC [3]: 520 ng·h/mL
35 | O=C(CCn1c2c(c(=O)[nH]c1=O)CSCC2)NCC(=O)c1ccc(Br)cc1 | 15 nM | 
36 | COc1ccc(C(=O)CNC(=O)CCn2c3c(c(=O)[nH]c2=O)CCCC3)cc1 | 300 nM | 
37 | O=C(CCn1c2c(c(=O)[nH]c1=O)CSCC2)NCC(=O)c1ccc(N2CCCC2)cc1 | 12 nM | 
38 | O=C(CCn1c2c(c(=O)[nH]c1=O)CSCC2)NCC(=O)N1CCN(c2ccccc2)CC1 |  | Solubility [5]: 330 µg/mL (≈ 721 µM); Vss (Rattus norvegicus): 1.39 L/kg; clearance [1]: 72.2 mL/min/kg; half-life [2]: 24 min; AUC [3]: 230 ng·h/mL; IC50 [6]: 30 nM
39 | O=C(CCn1c2c(c(=O)[nH]c1=O)CSCC2)NCC(=O)c1ccc(-c2cncnc2)cc1 | 25 nM | 
40 | O=C(CCn1c2c(c(=O)[nH]c1=O)CSCC2)NCC(=O)c1cccc(Br)c1 | 70 nM | 
41 | COc1ccc(-c2ccc(C(=O)CNC(=O)CCn3c4c(c(=O)[nH]c3=O)CSCC4)cc2)cc1 | 15 nM | 
